Measurements published in ChEMBL document CHEMBL5230179, “Novel irreversible peptidic inhibitors of transglutaminase 2” (RSC Med Chem, 2023).
Activity calls are given as the source filed them. The calls are words filed in the database; no cut-off is given here.

Tests used:
[1] = target: T1, Protein-glutamine gamma-glutamyltransferase (Homo sapiens, UniProt P21980); assay: Irreversible inhibition of recombinant human TG2 expressed in Escherichia coli BL21 assessed as inhibition constant using AL5 as substrate by continuous chromogenic assay
T1 sequence (P21980 whole entry): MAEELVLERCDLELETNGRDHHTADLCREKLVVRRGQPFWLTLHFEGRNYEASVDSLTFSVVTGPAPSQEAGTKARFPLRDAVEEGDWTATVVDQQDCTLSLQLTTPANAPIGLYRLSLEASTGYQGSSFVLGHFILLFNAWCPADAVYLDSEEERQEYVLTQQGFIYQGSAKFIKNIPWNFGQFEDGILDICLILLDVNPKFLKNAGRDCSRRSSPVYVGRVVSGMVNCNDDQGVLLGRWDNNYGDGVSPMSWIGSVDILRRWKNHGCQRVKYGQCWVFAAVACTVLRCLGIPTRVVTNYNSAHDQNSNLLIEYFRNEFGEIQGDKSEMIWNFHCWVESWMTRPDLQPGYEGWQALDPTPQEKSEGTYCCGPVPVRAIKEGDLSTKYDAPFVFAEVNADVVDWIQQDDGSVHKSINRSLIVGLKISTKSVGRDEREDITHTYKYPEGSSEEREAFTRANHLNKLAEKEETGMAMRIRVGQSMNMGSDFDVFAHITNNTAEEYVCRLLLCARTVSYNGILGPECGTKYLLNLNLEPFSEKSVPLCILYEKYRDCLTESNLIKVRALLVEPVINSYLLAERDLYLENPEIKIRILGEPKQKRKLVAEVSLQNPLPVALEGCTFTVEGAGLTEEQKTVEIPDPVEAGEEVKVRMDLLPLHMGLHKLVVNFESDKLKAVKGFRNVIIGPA
How it was run: (§1)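 Human TG2 expressed and purified from E. coli BL21; AL5 (Cbz-Glu(γ-p-nitrophenyl ester)-Gly-OH) hydrolysis read at 405 nm for 20 min at 25 °C under Kitz–Wilson conditions; final 100 µM AL5, 50 mM MOPS pH 6.9, 7.5 mM CaCl2, 5 mU/mL TG2, <5% DMSO; ≥4 inhibitor levels; rate constants fitted by saturation model against [I]/α (α = 1 + [S]/KM) for kinact and KI.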

[2] = target: T2, Protein-glutamine gamma-glutamyltransferase (Homo sapiens) (UniProt P21980); assay: Irreversible inhibition of recombinant human TG2 expressed in Escherichia coli BL21 assessed as Kinact using AL5 as substrate by continuous chromogenic assay; how it was run: as §1
T2 sequence (whole entry): T1 sequence (P21980 whole entry)

[3] = target: T2, Protein-glutamine gamma-glutamyltransferase (Homo sapiens); assay: Irreversible inhibition of recombinant human TG2 expressed in Escherichia coli BL21 assessed as ratio of Kinact/Ki using AL5 as substrate by continuous chromogenic assay; how it was run: as §1
[4] = Apparent permeability from apical to basolateral side in MDCK-MDR1 cells; format: ADME, cell-based, Canis lupus familiaris; conditions: dog
[5] = Apparent permeability from basolateral to apical side in MDCK-MDR1 cells; format: ADME, cell-based, Canis lupus familiaris; conditions: dog
MDR1 = assay: Efflux ratio of apparent permeability in MDCK-MDR1 cells; format: ADME, cell-based, Canis lupus familiaris; conditions: dog
[6] = Lipophilicity, logP of the compound; format: physicochemical; conditions: octanol/water
SCC-13 [7] = assay: Antiproliferative activity against human SCC-13 cells assessed as dose-dependent inhibition at 25 to 100 uM incubated for 48 hrs by Coulter cell counter analysis; format: functional, cell-based; conditions: dose 25-100 µM
SCC-13 [8] = assay: Inhibition of cell invasion in human SCC-13 cells at 10 to 50 uM measured over 20 hrs by DAPI staining based fluorescence microscopic analysis; format: functional; conditions: dose 10-50 µM
How it was run: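 Matrigel-coated inserts (8-µm pores); 20,000 SCC-13 cells seeded in upper chamber in growth medium with 1% FCS, lower chamber 10% FCS; invasion followed over 0–20 h; membrane fixed in 4% paraformaldehyde, nuclei DAPI-stained, cells on lower surface counted by fluorescence microscopy.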

[9] = target: T2, Protein-glutamine gamma-glutamyltransferase (Homo sapiens); assay: Irreversible inhibition of recombinant human TG2 expressed in Escherichia coli BL21 assessed as ratio of Kinact/Ki using AL5 as substrate by linear regression analysis
How it was run: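 Same TG2/AL5 continuous 405 nm assay (100 µM AL5, 5 mU/mL TG2, 50 mM MOPS, 7.5 mM CaCl2, 25 °C, 20 min); where saturation was not reached, rate constants of the lowest 3 inhibitor concentrations fitted by linear regression, slope taken as kinact/KI.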

Row | SMILES | Ki [1] | Kinact [2] | Ratio [3] | further results
1 | C=CC(=O)NCCCC[C@H](NC(=O)Cc1ccccc1Br)C(=O)N1CCN(C(=O)[C@H](C)NC(=O)c2cccc3ccccc23)CC1 | 9.8 µM | 2.69 min⁻¹ | 275 10^3/M/min | 
2 | C=CC(=O)NCCCC[C@H](NC(=O)Cc1ccccc1C)C(=O)N1CCN(C(=O)[C@H](Cc2ccccc2)NC(=O)c2cccc3ccccc23)CC1 | 8.8 µM | 1.51 min⁻¹ | 171 10^3/M/min | 
3 | C=CC(=O)NCCCC[C@H](NC(=O)OCc1ccccc1)C(=O)N1CCN(C(=O)[C@H](CC(C)C)NC(=O)c2cccc3ccccc23)CC1 | 12.8 µM | 3.1 min⁻¹ | 240 10^3/M/min | 
4 | C=CC(=O)NCCCC[C@H](NC(=O)Cc1ccccc1OC)C(=O)N1CCN(C(=O)[C@H](C)NC(=O)c2cccc3ccccc23)CC1 | 6 µM | 1.52 min⁻¹ | 252 10^3/M/min | 
5 | C=CC(=O)NCCCC[C@H](NC(=O)Cc1ccccc1Br)C(=O)N1CCN(C(=O)[C@@H](Cc2ccccc2)NC(=O)c2cccc3ccccc23)CC1 |  |  |  | Ratio [9]: 132 10^3/M/min
6 | C=CC(=O)NCCCC[C@H](NC(=O)OCc1ccccc1)C(=O)N1CCN(C(=O)[C@H](NC(=O)c2cccc3ccccc23)C(C)C)CC1 | 1.3 µM | 0.75 min⁻¹ | 595 10^3/M/min | 
7 | C=CC(=O)NCCCC[C@H](NC(=O)OCc1ccccc1)C(=O)N1CCN(C(=O)[C@@H](NC(=O)c2cccc3ccccc23)C(C)C)CC1 | 2.9 µM | 0.79 min⁻¹ | 272 10^3/M/min | 
8 | C=CC(=O)NCCCC[C@H](NC(=O)Cc1ccccc1Cl)C(=O)N1CCN(C(=O)[C@@H](Cc2ccccc2)NC(=O)c2cccc3ccccc23)CC1 |  |  |  | Ratio [9]: 127 10^3/M/min
9 | C=CC(=O)NCCCC[C@H](NC(=O)Cc1ccccc1Br)C(=O)N1CCN(C(=O)[C@H](Cc2ccccc2)NC(=O)c2cccc3ccccc23)CC1 | 1.3 µM | 0.24 min⁻¹ | 182 10^3/M/min | 
10 | C=CC(=O)NCCCC[C@H](NC(=O)OCc1ccccc1)C(=O)NCC(=O)N1CCN(C(=O)c2cccc3ccccc23)CC1 | 2.3 µM | 0.77 min⁻¹ | 330 10^3/M/min | 
11 | C=CC(=O)NCCCC[C@H](NC(=O)Cc1ccccc1C)C(=O)N1CCN(C(=O)[C@@H](Cc2ccccc2)NC(=O)c2cccc3ccccc23)CC1 |  |  |  | Ratio [9]: 238 10^3/M/min
12 | C=CC(=O)NCCCC[C@H](NC(=O)Cc1ccccc1Br)C(=O)N1CCN(C(=O)[C@@H](C)NC(=O)c2cccc3ccccc23)CC1 |  |  | 209 10^3/M/min | 
13 | C=CC(=O)NCCCC[C@H](NC(=O)OCc1ccccc1)C(=O)N1CCN(C(=O)[C@H](Cc2ccccc2)NC(=O)c2cccc3ccccc23)CC1 | 2.1 µM | 0.99 min⁻¹ | 470 10^3/M/min | 
14 | C=CC(=O)NCCCC[C@H](NC(=O)Cc1ccccc1C)C(=O)N1CCN(C(=O)[C@H](C)NC(=O)c2cccc3ccccc23)CC1 | 9.5 µM | 3.95 min⁻¹ | 418 10^3/M/min | 
15 | C=CC(=O)NCCCC[C@H](NC(=O)Cc1ccccc1Cl)C(=O)N1CCN(C(=O)[C@H](Cc2ccccc2)NC(=O)c2cccc3ccccc23)CC1 | 1.6 µM | 0.25 min⁻¹ | 155 10^3/M/min | 
16 | C=CC(=O)NCCCC[C@H](NC(=O)Cc1ccccc1Cl)C(=O)N1CCN(C(=O)[C@@H](C)NC(=O)c2cccc3ccccc23)CC1 |  |  |  | Ratio [9]: 170 10^3/M/min

More lines, in order of falling Ki [1], values ahead:

Row | Ki [1] | Kinact [2] | Ratio [3] | SMILES | further results
17 | 14.9 µM | 5.59 min⁻¹ | 374 10^3/M/min | C=CC(=O)NCCCC[C@H](NC(=O)Cc1ccccc1C)C(=O)N1CCN(C(=O)[C@@H](C)NC(=O)c2cccc3ccccc23)CC1 | 
18 | 9.3 µM | 1.97 min⁻¹ | 211 10^3/M/min | C=CC(=O)NCCCC[C@H](NC(=O)Cc1ccccc1Cl)C(=O)N1CCN(C(=O)[C@H](C)NC(=O)c2cccc3ccccc23)CC1 | 
19 | 8.1 µM | 2.4 min⁻¹ | 300 10^3/M/min | C=CC(=O)NCCCC[C@H](NC(=O)OCc1ccccc1)C(=O)N1CCN(C(=O)[C@@H](NC(=O)c2cccc3ccccc23)C(C)CC)CC1 (some centres undefined) | 
20 | 5.1 µM | 0.29 min⁻¹ | 56 10^3/M/min | C=CC(=O)NCCCC[C@H](NC(=O)OCc1ccccc1)C(=O)N[C@H](C(=O)N1CCN(C(=O)c2cccc3ccccc23)CC1)C(C)C | 
21 | 5.1 µM | 1.16 min⁻¹ | 225 10^3/M/min | C=CC(=O)NCCCC[C@H](NC(=O)Cc1ccc(F)cc1F)C(=O)N1CCN(C(=O)[C@H](C)NC(=O)c2cccc3ccccc23)CC1 | 
22 | 4.4 µM | 1.4 min⁻¹ | 330 10^3/M/min | C=CC(=O)NCCCC[C@H](NC(=O)OCc1ccccc1)C(=O)N1CCN(C(=O)[C@@H](CC(C)C)NC(=O)c2cccc3ccccc23)CC1 | 
23 | 3.4 µM | 0.22 min⁻¹ | 65 10^3/M/min | C=CC(=O)NCCCC[C@H](NC(=O)OCc1ccccc1)C(=O)N[C@@H](C(=O)N1CCN(C(=O)c2cccc3ccccc23)CC1)C(C)C | 
24 | 3.3 µM | 1.68 min⁻¹ | 502 10^3/M/min | C=CC(=O)NCCCC[C@H](NC(=O)Cc1ccccc1F)C(=O)N1CCN(C(=O)[C@H](C)NC(=O)c2cccc3ccccc23)CC1 | 
25 | 2.3 µM | 1.4 min⁻¹ | 610 10^3/M/min | C=CC(=O)NCCCC[C@H](NC(=O)OCc1ccccc1)C(=O)N1CCN(C(=O)[C@H](C)NC(=O)c2cccc3ccccc23)CC1 | 
26 | 1.3 µM | 0.75 min⁻¹ | 590 10^3/M/min | C=CC(=O)NCCCC[C@H](NC(=O)OCc1ccccc1)C(=O)N1CCN(C(=O)[C@@H](C)NC(=O)c2cccc3ccccc23)CC1 | 
27 | 1 µM | 0.8 min⁻¹ | 760 10^3/M/min | C=CC(=O)NCCCC[C@H](NC(=O)OCc1ccccc1)C(=O)N1CCN(C(=O)[C@@H](Cc2ccccc2)NC(=O)c2cccc3ccccc23)CC1 | Papp A→B [4]: 0.06 ×10⁻⁶ cm/s; Papp B→A [5]: 5.46 ×10⁻⁶ cm/s; efflux ratio (MDR1): 96.7; logP [6]: 2.73; Activity (SCC-13 [7]): inactive; inhibition (SCC-13 [8]): Active
28 | 0.3 µM | 0.16 min⁻¹ | 513 10^3/M/min | C=CC(=O)NCCCC[C@H](NC(=O)OCc1ccccc1)C(=O)N1CCN(C(=O)CNC(=O)c2cccc3ccccc23)CC1 | Papp A→B [4]: 0.55 ×10⁻⁶ cm/s; Papp B→A [5]: 8.43 ×10⁻⁶ cm/s; efflux ratio (MDR1): 15.5; logP [6]: 2.99
